The values that follow come from ChEMBL document CHEMBL1158573, “Cytotoxic and NF-kappaB inhibitory constituents of Artocarpus rigida” (J Nat Prod, 2010).

The target in assay [1] is Transcription factor p65 (Homo sapiens) (UniProt Q04206). In words: Inhibition of NFkappa p65 isolated from nuclear extract of human HeLa cells assessed as blockade of binding to biotinylated consesus sequence by chemiluminescence assay. The format is cell-free. Summed up: (§1)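 ELISA-format transcription factor assay. HeLa nuclear extract was treated with samples, and activated p50 or p65 bound to a biotinylated consensus sequence was detected by chemiluminescence on a plate reader. IC50 reported in μM.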
Chain of Transcription factor p65 (Homo sapiens) (Q04206 whole entry): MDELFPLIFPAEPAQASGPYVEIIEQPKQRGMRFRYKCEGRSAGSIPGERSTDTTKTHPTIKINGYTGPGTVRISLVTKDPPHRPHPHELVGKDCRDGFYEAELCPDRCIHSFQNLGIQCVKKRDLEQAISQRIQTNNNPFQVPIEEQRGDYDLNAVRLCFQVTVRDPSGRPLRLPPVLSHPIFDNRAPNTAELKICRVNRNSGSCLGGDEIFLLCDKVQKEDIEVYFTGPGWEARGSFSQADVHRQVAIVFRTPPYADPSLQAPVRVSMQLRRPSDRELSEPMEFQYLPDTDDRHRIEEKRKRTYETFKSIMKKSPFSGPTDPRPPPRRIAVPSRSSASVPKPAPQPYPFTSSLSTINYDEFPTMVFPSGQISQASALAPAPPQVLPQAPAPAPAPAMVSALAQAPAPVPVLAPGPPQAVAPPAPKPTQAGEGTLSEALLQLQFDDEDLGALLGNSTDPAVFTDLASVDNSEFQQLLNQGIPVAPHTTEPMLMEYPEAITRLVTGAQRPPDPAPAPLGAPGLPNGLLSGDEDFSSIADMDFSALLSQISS

The test system of assay [2] is HT-29. As to the kind of experiment: Cytotoxicity against human HT-29 cells after 3 days by SRB assay. The assay is classed as functional. Conditions: for EC50: HT-29, 72 h, read-out: ED50 (the source's name). Summed up: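 HT-29 colon cancer cells, trypsinized and seeded in 96-well plates, treated with compounds in DMSO (DMSO as negative control). Incubated 3 days at 37 °C, 5% CO2, then fixed, 30 min at room temperature, washed, dried overnight, stained with sulforhodamine B. Dye solubilized in tris-base buffer, absorbance read at 515 nm. Cytotoxicity calculated versus DMSO control, reported as ED50 (μM). Paclitaxel as positive control.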

Assay [3] deals with T1, Nuclear factor NF-kappa-B p105 subunit (Homo sapiens) (UniProt P19838).
T1 sequence (whole entry): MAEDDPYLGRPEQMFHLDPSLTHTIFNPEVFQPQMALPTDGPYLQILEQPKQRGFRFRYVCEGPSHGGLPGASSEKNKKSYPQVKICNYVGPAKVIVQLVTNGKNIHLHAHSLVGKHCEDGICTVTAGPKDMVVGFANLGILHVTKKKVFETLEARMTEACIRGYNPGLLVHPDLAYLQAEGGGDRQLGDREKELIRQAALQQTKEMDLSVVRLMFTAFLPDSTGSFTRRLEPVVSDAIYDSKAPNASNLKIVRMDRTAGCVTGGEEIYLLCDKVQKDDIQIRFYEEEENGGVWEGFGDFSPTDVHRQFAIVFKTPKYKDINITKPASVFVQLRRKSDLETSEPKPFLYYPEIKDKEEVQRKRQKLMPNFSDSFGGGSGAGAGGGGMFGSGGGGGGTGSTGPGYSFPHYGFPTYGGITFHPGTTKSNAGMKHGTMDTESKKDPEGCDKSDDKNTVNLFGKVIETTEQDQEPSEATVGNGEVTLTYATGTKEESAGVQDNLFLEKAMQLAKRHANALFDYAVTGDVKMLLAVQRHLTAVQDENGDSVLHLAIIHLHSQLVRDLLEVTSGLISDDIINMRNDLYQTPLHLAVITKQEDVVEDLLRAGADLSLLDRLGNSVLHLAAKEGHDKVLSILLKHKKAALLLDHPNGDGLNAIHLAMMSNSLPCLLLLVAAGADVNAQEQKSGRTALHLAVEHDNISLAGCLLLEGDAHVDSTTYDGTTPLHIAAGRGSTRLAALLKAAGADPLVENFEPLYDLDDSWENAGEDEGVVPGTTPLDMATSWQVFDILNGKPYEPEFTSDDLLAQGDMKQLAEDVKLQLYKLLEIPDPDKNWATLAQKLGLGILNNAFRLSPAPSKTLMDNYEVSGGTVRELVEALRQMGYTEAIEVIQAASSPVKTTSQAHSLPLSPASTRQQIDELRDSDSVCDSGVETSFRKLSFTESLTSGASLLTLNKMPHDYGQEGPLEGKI
As to the kind of experiment: Inhibition of NFkappa p50 isolated from nuclear extract of human HeLa cells assessed as blockade of binding to biotinylated consesus sequence by chemiluminescence assay. The format is cell-free. Summed up:
as §1

The source made the active and inactive calls. The rule behind the calls is not given here.

On to `C[C@H]1[C@H](C)CC[C@]2(C(=O)O)CC[C@]3(C)C(=CC[C@@H]4[C@@]5(C)CC[C@H](O)C(C)(C)[C@@H]5CC[C@]43C)[C@H]12`, for which the outcome in assay [1], in assay [2] and in assay [3] was inactive.
For the molecule `C=C(C)c1cc2c(=O)c3c(O)c(CC=C(C)C)c(O)cc3oc2c2c1C(=O)C(O)=C(CC=C(C)C)C2=O` [ARTORIGIDIN C], in assay [2], the EC50 is above 10 µM.
On to `CC(C)=CCc1c(O)cc2oc3c(cc4c5c(c(O)c(CC=C(C)C)c(O)c53)OC4(C)C)c(=O)c2c1O`, for which the outcome in assay [1], in assay [2] and in assay [3] was inactive.
For `CC(=O)O[C@H]1C(=O)[C@@]2(C)[C@H]([C@H](OC(=O)c3ccccc3)[C@]3(O)C[C@H](OC(=O)[C@H](O)[C@@H](NC(=O)c4ccccc4)c4ccccc4)C(C)=C1C3(C)C)[C@]1(OC(C)=O)CO[C@@H]1C[C@@H]2O` [PACLITAXEL], in assay [2], the EC50 was 0.0001 µM.
On to `C=C(C)[C@@H]1CC[C@]2(C(=O)O)CC[C@]3(C)[C@H](CC[C@@H]4[C@@]5(C)CC[C@H](O)C(C)(C)[C@@H]5CC[C@]43C)[C@@H]12`, for which the outcome in assay [1], in assay [2] and in assay [3] was inactive.
Consider `C=C(C)c1cc2c(=O)c3c(O)c(CC=C(C)C)c(O)cc3oc2c2c(O)c3c(c(O)c12)OC(C)(C)C=C3`, for which the result in assay [1], in assay [2] and in assay [3] was inactive.
For the molecule `CC1(C)C=Cc2cc3c(cc2O1)Oc1cc(O)ccc1C(O)=C3` [ARTORISTILBENE], in assay [2], the EC50 came to 10.7 µM.
For the molecule `COc1cc(O)c2c(=O)c3cc4c5c(c(O)cc(O)c5c3oc2c1)OC4(C)C`, the result in assay [1], in assay [2] and in assay [3] was inactive.
For `C=C(C)[C@H]1Cc2c(oc3c4c(cc(O)c3c2=O)OC(C)(C)C=C4)-c2c(O)cc(O)c(O)c21` [ARTOBILOXANTHONE], in assay [2], the EC50 is above 10 µM.
